Legend:
Assay type in all cases: functional
Homo sapiens [1] = species on record: Homo sapiens; experiment: Reduction of plasma triglyceride level in human; set-up: scale not given: the % may be the effect or the level left
Homo sapiens [2] = species on record: Homo sapiens; experiment: Increase of plasma HDL cholesterol level in human
Rattus norvegicus [3] = experiment: Hypolipidemic activity in 14 days high cholesterol diet fed Wistar albino rat hyperlipidemic model assessed as decrease in serum total cholesterol level at 20 mg/kg, po administered on day 8 to 14; set-up: scale not given: the % may be the effect or the level left
How it was run: (§1)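 Male Wistar rats (160–180 g), acclimatized one week, fed chow with 2% cholesterol and 1% cholic acid for 14 days. Oral dosing was 20 mg/kg in 0.5% CMC on days 8–14, with six rats per group. On day 14, after a 12 h fast, tail blood was drawn under ether. Serum was analysed by kit spectrophotometry. Results are % change versus vehicle-treated hyperlipidemic controls.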

Rattus norvegicus [4] = experiment: Hypolipidemic activity in 14 days high cholesterol diet fed Wistar albino rat hyperlipidemic model assessed as decrease in serum triglyceride level at 20 mg/kg, po administered on day 8 to 14; set-up: scale not given: the % may be the effect or the level left; how it was run: as §1
Rattus norvegicus [5] = experiment: Hypolipidemic activity in 14 days high cholesterol diet fed Wistar albino rat hyperlipidemic model assessed as increase in serum high density lipoprotein cholesterol level at 20 mg/kg, po administered on day 8 to 14; how it was run: as §1
Rattus norvegicus [6] = experiment: Hypolipidemic activity in 14 days high cholesterol diet fed Wistar albino rat hyperlipidemic model assessed as decrease in serum low density lipoprotein cholesterol level at 20 mg/kg, po administered on day 8 to 14; set-up: scale not given: the % may be the effect or the level left
How it was run: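 HCD model in male Wistar rats (160–180 g) on chow plus 2% cholesterol and 1% cholic acid for 14 days. Oral dosing was 20 mg/kg in 0.5% carboxymethylcellulose from day 8 to 14, with groups of six. Rats were fasted 12 h on day 14, and tail blood was taken under mild ether anesthesia. Serum was separated by centrifugation at 3000 rpm for 10 min for lipoprotein cholesterol measurement.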

Rattus norvegicus [7] = experiment: Ratio of serum LDL cholesterol to serum HDL cholesterol in 14 days high cholesterol diet fed Wistar albino rat at 20 mg/kg, po administered on day 8 to 14

For `CCOC(=O)C(C)(C)Oc1ccc(Cl)cc1` [CLOFIBRATE], the Activity (Homo sapiens [1]) was 30% and the Activity (Homo sapiens [2]) was 5%.
For `Cc1cccc(OC(C)(C)C(=O)NCCc2ccccc2)c1`, the Activity (Rattus norvegicus [3]) was 12.95%, the Activity (Rattus norvegicus [4]) was 1.2% and the Activity (Rattus norvegicus [5]) was 22.45%. The Activity (Rattus norvegicus [6]) was 21.21% and the Ratio (Rattus norvegicus [7]) was 4.09.
Molecule `Cc1ccc(C)c(OCCCC(C)(C)C(=O)O)c1` [GEMFIBROZIL] has an Activity (Rattus norvegicus [3]) of 4.68%, an Activity (Rattus norvegicus [4]) of 22.23% and an Activity (Rattus norvegicus [5]) of 25.18%. The Activity (Rattus norvegicus [6]) was 5.35% and the Ratio (Rattus norvegicus [7]) was 4.81.
`COc1ccc(/C=N/NC(=O)C(C)(C)Oc2cccc(C)c2)cc1` showed an Activity (Rattus norvegicus [4]) of 9.03%, an Activity (Rattus norvegicus [5]) of 15.8% and an Activity (Rattus norvegicus [6]) of -9.39%. The Ratio (Rattus norvegicus [7]) was 5.41.
In the case of `Cc1cccc(OC(C)(C)C(=O)N/N=C/c2ccccc2Cl)c1`, the Activity (Rattus norvegicus [3]) is reported as 0%, the Activity (Rattus norvegicus [4]) is reported as -1.32% and the Activity (Rattus norvegicus [5]) is reported as 14.6%. For the same molecule, the Activity (Rattus norvegicus [6]) was 2.6% and the Ratio (Rattus norvegicus [7]) was 6.
`Cc1cccc(OC(C)(C)C(=O)O)c1` was tested, and the Activity (Rattus norvegicus [3]) was 15.89%, the Activity (Rattus norvegicus [4]) was 17.98% and the Activity (Rattus norvegicus [5]) was 10.68%. For the same molecule, the Activity (Rattus norvegicus [6]) was 19.56% and the Ratio (Rattus norvegicus [7]) was 4.62.
For `Cc1cccc(OC(C)(C)C(=O)N/N=C/c2ccccc2)c1`, the Activity (Rattus norvegicus [3]) was 4.12%, the Activity (Rattus norvegicus [4]) was 2.54% and the Activity (Rattus norvegicus [5]) was 18.47%. It also gave an Activity (Rattus norvegicus [6]) of 8.02% and a Ratio (Rattus norvegicus [7]) of 4.94.
`C=CCNC(=S)NNC(=O)C(C)(C)Oc1cccc(C)c1` was tested, and the Activity (Rattus norvegicus [3]) was -1.77%, the Activity (Rattus norvegicus [4]) was -1.61% and the Activity (Rattus norvegicus [5]) was 6.78%. It also gave an Activity (Rattus norvegicus [6]) of -1% and a Ratio (Rattus norvegicus [7]) of 6.02.
`CC(C)(Oc1ccc(CCNC(=O)c2ccc(Cl)cc2)cc1)C(=O)O` [BEZAFIBRATE] gave an Activity (Homo sapiens [1]) of 30% and an Activity (Homo sapiens [2]) of 5%.
For `COc1ccc(NC(=O)C(C)(C)Oc2cccc(C)c2)cc1`, the Activity (Rattus norvegicus [3]) was 23.24%, the Activity (Rattus norvegicus [4]) was 25.79% and the Activity (Rattus norvegicus [5]) was 15.28%. For the same molecule, the Activity (Rattus norvegicus [6]) was 28.67% and the Ratio (Rattus norvegicus [7]) was 3.93.
`Cc1cccc(OC(C)(C)C(=O)N/N=C/c2ccc([N+](=O)[O-])cc2)c1` was tested, and the Activity (Rattus norvegicus [3]) was 0.29%, the Activity (Rattus norvegicus [4]) was -0.84% and the Activity (Rattus norvegicus [5]) was 9.12%. For the same molecule, the Activity (Rattus norvegicus [6]) was 2.3% and the Ratio (Rattus norvegicus [7]) was 5.71.
`CC(C)OC(=O)C(C)(C)Oc1ccc(C(=O)c2ccc(Cl)cc2)cc1` [FENOFIBRATE] gave an Activity (Homo sapiens [1]) of 30% and an Activity (Homo sapiens [2]) of 5%.
`CCOC(=O)c1ccc(NC(=O)C(C)(C)Oc2cccc(C)c2)cc1` was tested, and the Activity (Rattus norvegicus [3]) was 2.65%, the Activity (Rattus norvegicus [4]) was 0.43% and the Activity (Rattus norvegicus [5]) was 15.04%. It also gave an Activity (Rattus norvegicus [6]) of 5.94% and a Ratio (Rattus norvegicus [7]) of 5.2.
`CCNC(=S)NNC(=O)C(C)(C)Oc1cccc(C)c1` gave an Activity (Rattus norvegicus [3]) of -0.59%, an Activity (Rattus norvegicus [4]) of 5.44% and an Activity (Rattus norvegicus [5]) of 5.85%. The Activity (Rattus norvegicus [6]) was -1.16% and the Ratio (Rattus norvegicus [7]) was 6.08.

Source: ChEMBL document CHEMBL1158379, “Design, synthesis and hypolipidemic activity of novel 2-(m-tolyloxy) isobutyric acid derivatives” (2009)
